Measured values published in ChEMBL document CHEMBL3046615, “Isolation of nematicidal compounds from Tagetes patula L. yellow flowers: structure-activity relationship studies against cyst nematode Heterodera zeae infective stage larvae” (2011).
The source made the active and inactive calls. The calls are words filed in the database; no cut-off is given here.

What was measured:
Heterodera zeae [1] = experiment: Nematicidal activity against Heterodera zeae infective stage larvae assessed as nematode mortality at 5% under dark conditions measured 5 to 60 min post dose by stereoscopic microscopy; assay type: functional, organism-based
Summary of the method: (§1)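 H. zeae freshly hatched second-stage juveniles, 100 per plate, three replicates, at 28 ± 2 °C under light or in a dark box. Dilutions are % of a stock: 30 mg/mL for extracts/fractions, 1 mg/mL for pure compounds. Methanol-, DMSO- or water-soluble samples were tested in glass cavity blocks. Petroleum ether-soluble samples were air-dried in the block and covered with agar pieces bearing cultured larvae. Mortality was followed over 5–60 min; each value is the mean of three experiments.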

Heterodera zeae [2] = experiment: Nematicidal activity against Heterodera zeae infective stage larvae assessed as nematode mortality at 0.5% under light conditions measured 5 to 60 min post dose by stereoscopic microscopy; assay type: functional, organism-based; summary of the method: as §1
Heterodera zeae [3] = experiment: Nematicidal activity against Heterodera zeae infective stage larvae assessed as nematode mortality at 1% under dark conditions measured 24 hr post dose by stereoscopic microscopy; assay type: functional
Summary of the method: (§2)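 Freshly hatched H. zeae second-stage juveniles, 100 per Petri plate, three replicates. Samples in MeOH, DMSO or water were tested in glass cavity blocks; petroleum ether samples were dried onto the block and larvae transferred on agar pieces. Percentages are dilutions of 30 mg/mL stocks (extracts/fractions) or 1 mg/mL stocks (pure compounds). Incubated at 28 ± 2 °C in light or dark box; mortality averaged over three replicates.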

Heterodera zeae [4] = experiment: Nematicidal activity against Heterodera zeae infective stage larvae assessed as nematode mortality at 1% under dark conditions measured 72 hr post dose by stereoscopic microscopy; assay type: functional; summary of the method: as §2
Heterodera zeae [5] = experiment: Nematicidal activity against Heterodera zeae infective stage larvae assessed as nematode mortality at 2% under light conditions measured 5 to 60 min post dose by stereoscopic microscopy; assay type: functional, organism-based; summary of the method: as §1
Heterodera zeae [6] = experiment: Nematicidal activity against Heterodera zeae infective stage larvae assessed as nematode mortality at 0.25% under light conditions measured 5 to 60 min post dose by stereoscopic microscopy; assay type: functional, organism-based; summary of the method: as §1
Heterodera zeae [7] = experiment: Nematicidal activity against Heterodera zeae infective stage larvae assessed as nematode mortality at 0.25% under dark conditions measured 48 hr post dose by stereoscopic microscopy; assay type: functional; summary of the method: as §2
Heterodera zeae [8] = experiment: Nematicidal activity against Heterodera zeae infective stage larvae assessed as nematode mortality at 5% under light conditions measured 5 to 60 min post dose by stereoscopic microscopy; assay type: functional, organism-based; summary of the method: as §1
Heterodera zeae [9] = experiment: Nematicidal activity against Heterodera zeae infective stage larvae assessed as nematode mortality at 0.125% under light conditions measured 24 hr post dose by stereoscopic microscopy; assay type: functional; summary of the method: as §2
Heterodera zeae [10] = experiment: Nematicidal activity against Heterodera zeae infective stage larvae assessed as nematode mortality at 0.125% under light conditions measured 48 hr post dose by stereoscopic microscopy; assay type: functional; summary of the method: as §2
Heterodera zeae [11] = experiment: Nematicidal activity against Heterodera zeae infective stage larvae assessed as nematode mortality at 0.125% under dark conditions measured 48 hr post dose by stereoscopic microscopy; assay type: functional; summary of the method: as §2
Heterodera zeae [12] = experiment: Nematicidal activity against Heterodera zeae infective stage larvae assessed as nematode mortality at 1% under light conditions measured 5 to 60 min post dose by stereoscopic microscopy; assay type: functional, organism-based; summary of the method: as §1
Heterodera zeae [13] = experiment: Nematicidal activity against Heterodera zeae infective stage larvae assessed as nematode mortality at 0.5% under light conditions measured 48 hr post dose by stereoscopic microscopy; assay type: functional; summary of the method: as §2
Heterodera zeae [14] = experiment: Nematicidal activity against Heterodera zeae infective stage larvae assessed as nematode mortality at 2% under dark conditions measured 5 to 60 min post dose by stereoscopic microscopy; assay type: functional, organism-based; summary of the method: as §1
Heterodera zeae [15] = experiment: Nematicidal activity against Heterodera zeae infective stage larvae assessed as nematode mortality at 0.25% under light conditions measured 72 hr post dose by stereoscopic microscopy; assay type: functional; summary of the method: as §2
Heterodera zeae [16] = experiment: Nematicidal activity against Heterodera zeae infective stage larvae assessed as nematode mortality at 0.5% under dark conditions measured 5 to 60 min post dose by stereoscopic microscopy; assay type: functional, organism-based; summary of the method: as §1
Heterodera zeae [17] = experiment: Nematicidal activity against Heterodera zeae infective stage larvae assessed as nematode mortality at 0.5% under dark conditions measured 48 hr post dose by stereoscopic microscopy; assay type: functional; summary of the method: as §2
Heterodera zeae [18] = experiment: Nematicidal activity against Heterodera zeae infective stage larvae assessed as nematode mortality at 0.25% under dark conditions measured 72 hr post dose by stereoscopic microscopy; assay type: functional; summary of the method: as §2
Heterodera zeae [19] = experiment: Nematicidal activity against Heterodera zeae infective stage larvae assessed as nematode mortality at 0.5% under light conditions measured 72 hr post dose by stereoscopic microscopy; assay type: functional; summary of the method: as §2
Heterodera zeae [20] = experiment: Nematicidal activity against Heterodera zeae infective stage larvae assessed as nematode mortality at 1% under dark conditions measured 48 hr post dose by stereoscopic microscopy; assay type: functional; summary of the method: as §2
Heterodera zeae [21] = experiment: Nematicidal activity against Heterodera zeae infective stage larvae assessed as nematode mortality at 0.25% under dark conditions measured 24 hr post dose by stereoscopic microscopy; assay type: functional; summary of the method: as §2
Heterodera zeae [22] = experiment: Nematicidal activity against Heterodera zeae infective stage larvae assessed as nematode mortality at 0.25% under light conditions measured 24 hr post dose by stereoscopic microscopy; assay type: functional; summary of the method: as §2
Heterodera zeae [23] = experiment: Nematicidal activity against Heterodera zeae infective stage larvae assessed as nematode mortality at 0.5% under light conditions measured 24 hr post dose by stereoscopic microscopy; assay type: functional; summary of the method: as §2
Heterodera zeae [24] = experiment: Nematicidal activity against Heterodera zeae infective stage larvae assessed as nematode mortality at 0.125% under dark conditions measured 24 hr post dose by stereoscopic microscopy; assay type: functional; summary of the method: as §2
Heterodera zeae [25] = experiment: Nematicidal activity against Heterodera zeae infective stage larvae assessed as nematode mortality at 0.125% under light conditions measured 72 hr post dose by stereoscopic microscopy; assay type: functional; summary of the method: as §2
Heterodera zeae [26] = experiment: Nematicidal activity against Heterodera zeae infective stage larvae assessed as nematode mortality at 1% under dark conditions measured 5 to 60 min post dose by stereoscopic microscopy; assay type: functional, organism-based; summary of the method: as §1
Heterodera zeae [27] = experiment: Nematicidal activity against Heterodera zeae infective stage larvae assessed as nematode mortality at 0.125% under dark conditions measured 5 to 60 min post dose by stereoscopic microscopy; assay type: functional, organism-based; summary of the method: as §1
Heterodera zeae [28] = experiment: Nematicidal activity against Heterodera zeae infective stage larvae assessed as nematode mortality at 0.5% under dark conditions measured 24 hr post dose by stereoscopic microscopy; assay type: functional; summary of the method: as §2
Heterodera zeae [29] = experiment: Nematicidal activity against Heterodera zeae infective stage larvae assessed as nematode mortality at 1% under light conditions measured 24 hr post dose by stereoscopic microscopy; assay type: functional; summary of the method: as §2
Heterodera zeae [30] = experiment: Nematicidal activity against Heterodera zeae infective stage larvae assessed as nematode mortality at 0.5% under dark conditions measured 72 hr post dose by stereoscopic microscopy; assay type: functional; summary of the method: as §2
Heterodera zeae [31] = experiment: Nematicidal activity against Heterodera zeae infective stage larvae assessed as nematode mortality at 0.125% under light conditions measured 5 to 60 min post dose by stereoscopic microscopy; assay type: functional, organism-based; summary of the method: as §1
Heterodera zeae [32] = experiment: Nematicidal activity against Heterodera zeae infective stage larvae assessed as nematode mortality at 0.25% under light conditions measured 48 hr post dose by stereoscopic microscopy; assay type: functional; summary of the method: as §2
Heterodera zeae [33] = experiment: Nematicidal activity against Heterodera zeae infective stage larvae assessed as nematode mortality at 1% under light conditions measured 48 hr post dose by stereoscopic microscopy; assay type: functional; summary of the method: as §2
Heterodera zeae [34] = experiment: Nematicidal activity against Heterodera zeae infective stage larvae assessed as nematode mortality at 0.25% under dark conditions measured 5 to 60 min post dose by stereoscopic microscopy; assay type: functional, organism-based; summary of the method: as §1
Heterodera zeae [35] = experiment: Nematicidal activity against Heterodera zeae infective stage larvae assessed as nematode mortality at 0.125% under dark conditions measured 72 hr post dose by stereoscopic microscopy; assay type: functional; summary of the method: as §2
Heterodera zeae [36] = experiment: Nematicidal activity against Heterodera zeae infective stage larvae assessed as nematode mortality at 1% under light conditions measured 72 hr post dose by stereoscopic microscopy; assay type: functional; summary of the method: as §2

SMILES	Activity (Heterodera zeae [1])	Activity (Heterodera zeae [2])	mortality (Heterodera zeae [3])	Activity (Heterodera zeae [5])	Activity (Heterodera zeae [6])	mortality (Heterodera zeae [7])	Activity (Heterodera zeae [8])	mortality (Heterodera zeae [9])	mortality (Heterodera zeae [10])	mortality (Heterodera zeae [11])	Activity (Heterodera zeae [12])	mortality (Heterodera zeae [13])	Activity (Heterodera zeae [14])	mortality (Heterodera zeae [15])	Activity (Heterodera zeae [16])	mortality (Heterodera zeae [17])	mortality (Heterodera zeae [18])	mortality (Heterodera zeae [20])	mortality (Heterodera zeae [21])	mortality (Heterodera zeae [22])	also measured
COc1ccc(C(=O)O)cc1OC [VERATRIC ACID]	inactive	inactive	50%	inactive	inactive	40%	inactive	10%	50%	20%	inactive	80%	inactive	100%	inactive	50%	80%	60%	30%	10%	mortality (Heterodera zeae [4]): 90%; mortality (Heterodera zeae [19]): 100%; mortality (Heterodera zeae [23]): 60%; mortality (Heterodera zeae [24]): 10%; mortality (Heterodera zeae [25]): 100%; Activity (Heterodera zeae [26]): inactive; Activity (Heterodera zeae [27]): inactive; mortality (Heterodera zeae [28]): 50%; mortality (Heterodera zeae [29]): 80%; mortality (Heterodera zeae [30]): 80%; Activity (Heterodera zeae [31]): inactive; mortality (Heterodera zeae [32]): 50%; mortality (Heterodera zeae [33]): 100%; Activity (Heterodera zeae [34]): inactive; mortality (Heterodera zeae [35]): 50%
COc1ccc(C(=O)O)cc1 [p-ANISIC ACID]	inactive	inactive	50%	inactive	inactive	40%	inactive	10%	10%	20%	inactive	40%	inactive	50%	inactive	50%	80%	60%	30%	10%	mortality (Heterodera zeae [4]): 90%; mortality (Heterodera zeae [19]): 50%; mortality (Heterodera zeae [23]): 30%; mortality (Heterodera zeae [24]): 10%; mortality (Heterodera zeae [25]): 40%; Activity (Heterodera zeae [26]): inactive; Activity (Heterodera zeae [27]): inactive; mortality (Heterodera zeae [28]): 50%; mortality (Heterodera zeae [29]): 40%; mortality (Heterodera zeae [30]): 80%; mortality (Heterodera zeae [36]): 80%; Activity (Heterodera zeae [31]): inactive; mortality (Heterodera zeae [32]): 20%; mortality (Heterodera zeae [33]): 50%; Activity (Heterodera zeae [34]): inactive; mortality (Heterodera zeae [35]): 50%
CCCCCCCC/C=C\CCCCCCCC(=O)OC [METHYL OLEATE]	inactive	inactive	50%	inactive	inactive	10%	inactive	10%	50%	10%	inactive	100%	inactive	100%	inactive	100%	10%	100%	10%	10%	mortality (Heterodera zeae [23]): 50%; mortality (Heterodera zeae [24]): 10%; mortality (Heterodera zeae [25]): 100%; Activity (Heterodera zeae [26]): inactive; Activity (Heterodera zeae [27]): inactive; mortality (Heterodera zeae [28]): 40%; mortality (Heterodera zeae [29]): 50%; Activity (Heterodera zeae [31]): inactive; mortality (Heterodera zeae [32]): 50%; mortality (Heterodera zeae [33]): 100%; Activity (Heterodera zeae [34]): inactive; mortality (Heterodera zeae [35]): 10%
CCCCCCCCCCCCCCCCCC(=O)O [STEARIC ACID]	inactive	inactive	100%	inactive	inactive	70%	inactive	50%	50%	50%	inactive	70%	inactive	100%	inactive	70%	100%	100%	40%	40%	mortality (Heterodera zeae [19]): 100%; mortality (Heterodera zeae [23]): 50%; mortality (Heterodera zeae [24]): 40%; mortality (Heterodera zeae [25]): 70%; Activity (Heterodera zeae [26]): inactive; Activity (Heterodera zeae [27]): inactive; mortality (Heterodera zeae [28]): 50%; mortality (Heterodera zeae [29]): 100%; mortality (Heterodera zeae [30]): 100%; Activity (Heterodera zeae [31]): inactive; mortality (Heterodera zeae [32]): 70%; Activity (Heterodera zeae [34]): inactive; mortality (Heterodera zeae [35]): 70%
CCCCCCCC/C=C\CCCCCCCC(=O)O [OLEIC ACID]	inactive	inactive	50%	inactive	inactive	10%	inactive	10%	50%	10%	inactive	100%	inactive	100%	inactive	100%	10%	100%	10%	10%	mortality (Heterodera zeae [23]): 50%; mortality (Heterodera zeae [24]): 10%; mortality (Heterodera zeae [25]): 100%; Activity (Heterodera zeae [26]): inactive; Activity (Heterodera zeae [27]): inactive; mortality (Heterodera zeae [28]): 40%; mortality (Heterodera zeae [29]): 50%; Activity (Heterodera zeae [31]): inactive; mortality (Heterodera zeae [32]): 50%; mortality (Heterodera zeae [33]): 100%; Activity (Heterodera zeae [34]): inactive; mortality (Heterodera zeae [35]): 10%
